Source: ChEMBL document CHEMBL5108039, “Piperazine tethered bergenin heterocyclic hybrids: design, synthesis, anticancer activity, and molecular docking studies” (RSC Med Chem, 2022)
Calls of active or inactive are those of the source. The rule behind the calls is not given here.

What was measured:
[1] = tested on: SCC-9; assay: Induction of apoptosis in human SCC-9 cells assessed as early apoptotic cells at 32.4 uM incubated for 24 hrs by Annexin V-FITC/PI staining based flow cytometric analysis (reference value: 2.8 %); format: functional
[2] = tested on: CAL-27; assay: Induction of apoptosis in human CAL-27 cells assessed as downregulation of BcL-2 gene expression at 16 uM by qRT-PCR analysis; format: functional, cell-based
Method in brief: (§1)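 CAL27 cells were treated with test compounds at several concentrations. Relative expression of vimentin, E-cad, Nanog, Oct-4, Bax and BcL-2 was measured by qRT-PCR against vehicle-treated control cells.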

[3] = tested on: SCC-9; assay: Cell cycle arrest in human SCC-9 cells assessed as accumulation at G2/M phase at 32.4 uM incubated for 24 hrs by flow cytometry (reference value: 14.2 %); format: functional
[4] = tested on: SCC-9; assay: Induction of apoptosis in human SCC-9 cells assessed as late apoptotic cells at 16.2 uM incubated for 24 hrs by Annexin V-FITC/PI staining based flow cytometric analysis (reference value: 1.4 %); format: functional
[5] = tested on: SCC-9; assay: Induction of apoptosis in human SCC-9 cells assessed as downregulation of Oct-4 gene expression at 16 uM by qRT-PCR analysis; format: functional, cell-based
[6] = tested on: CAL-27; assay: Induction of apoptosis in human CAL-27 cells assessed as downregulation of Oct-4 gene expression at 32 uM by qRT-PCR analysis; format: functional, cell-based; method in brief: as §1
[7] = tested on: CAL-27; assay: Cell cycle arrest in human CAL-27 cells assessed as accumulation at S phase at 16 uM incubated for 24 hrs by flow cytometry (reference value: 3.6 %); format: functional
[8] = tested on: SCC-9; assay: Induction of apoptosis in human SCC-9 cells assessed as necrotic cells at 16.2 uM incubated for 24 hrs by Annexin V-FITC/PI staining based flow cytometric analysis (reference value: 0.1 %); format: functional
[9] = tested on: SCC-9; assay: Induction of apoptosis in human SCC-9 cells assessed as upregulation of Bax gene expression at 32 uM by qRT-PCR analysis; format: functional, cell-based
[10] = tested on: SCC-9; assay: Cell cycle arrest in human SCC-9 cells assessed as accumulation at G2/M phase at 16.2 uM incubated for 24 hrs by flow cytometry (reference value: 14.2 %); format: functional
[11] = tested on: CAL-27; assay: Induction of apoptosis in human CAL-27 cells assessed as early apoptotic cells at 32 uM incubated for 24 hrs by Annexin V-FITC/PI staining based flow cytometric analysis (reference value: 0.1 %); format: functional
Method in brief: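 CAL27 cells were treated with vehicle, doxorubicin or test compounds at 10–63 μM, and apoptosis was assessed by annexin V–FITC/PI staining with flow cytometry. Cells were scored as live, early apoptotic, late apoptotic or necrotic. The vehicle was DMSO (0.01%).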

[12] = tested on: CAL-27; assay: Induction of apoptosis in human CAL-27 cells assessed as downregulation of vimentin gene expression at 32 uM by qRT-PCR analysis; format: functional, cell-based; method in brief: as §1
[13] = tested on: SCC-9; assay: Induction of apoptosis in human SCC-9 cells assessed as live cells at 32.4 uM incubated for 24 hrs by Annexin V-FITC/PI staining based flow cytometric analysis (reference value: 95.7 %); format: functional
[14] = tested on: SCC-9; assay: Induction of apoptosis in human SCC-9 cells assessed as necrotic cells at 32.4 uM incubated for 24 hrs by Annexin V-FITC/PI staining based flow cytometric analysis (reference value: 0.1 %); format: functional
[15] = tested on: CAL-27; assay: Cell cycle arrest in human CAL-27 cells assessed as accumulation at G0/G1 phase at 32 uM incubated for 24 hrs by flow cytometry (reference value: 77.6 %); format: functional
[16] = Cytotoxicity against human BEAS-2B cells assessed as cell growth inhibition; format: toxicity, cell-based
Method in brief: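 Compounds were dissolved in sterile DMSO as 10 mg ml−1 stocks and tested in vitro for cytotoxicity in a cell-line panel, with DMSO (0.01%) as vehicle control and doxorubicin as standard. Mean IC50 values were reported, and the normal lung epithelial cells were tested up to 100 μM.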

[17] = tested on: SCC-9; assay: Induction of apoptosis in human SCC-9 cells assessed as downregulation of vimentin gene expression at 16 uM by qRT-PCR analysis; format: functional, cell-based
[18] = tested on: CAL-27; assay: Induction of apoptosis in human CAL-27 cells assessed as necrotic cells at 32 uM incubated for 24 hrs by Annexin V-FITC/PI staining based flow cytometric analysis (reference value: 0.0 %); format: functional
[19] = tested on: SCC-9; assay: Cell cycle arrest in human SCC-9 cells assessed as accumulation at G0/G1 phase at 32.4 uM incubated for 24 hrs by flow cytometry (reference value: 70.8 %); format: functional
[20] = tested on: SCC-9; assay: Induction of apoptosis in human SCC-9 cells assessed as downregulation of Nanog gene expression at 16 uM by qRT-PCR analysis; format: functional, cell-based
[21] = tested on: CAL-27; assay: Induction of apoptosis in human CAL-27 cells assessed as downregulation of BcL-2 gene expression at 32 uM by qRT-PCR analysis; format: functional, cell-based; method in brief: as §1
[22] = tested on: SCC-9; assay: Induction of apoptosis in human SCC-9 cells assessed as downregulation of vimentin gene expression at 32 uM by qRT-PCR analysis; format: functional, cell-based
[23] = tested on: CAL-27; assay: Induction of apoptosis in human CAL-27 cells assessed as upregulation of Bax gene expression at 16 uM by qRT-PCR analysis; format: functional, cell-based
Method in brief: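 CAL27 cells were treated with test agents at different concentrations. Relative mRNA levels of vimentin, E-cad, Nanog, Oct-4, Bax and Bcl-2 were then quantified by qRT-PCR as apoptosis, EMT and stemness markers.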

[24] = tested on: SCC-9; assay: Induction of apoptosis in human SCC-9 cells assessed as upregulation of Bax gene expression at 16 uM by qRT-PCR analysis; format: functional, cell-based

Structure (SMILES): COc1ccc(-c2csc(NC(=O)CN3CCN(Cc4c(O)c(OC)c(O)c5c4C(=O)OC4C5O[C@H](CO)[C@@H](O)[C@@H]4O)CC3)n2)cc1 (some centres undefined)
- Activity [1]: 5.9%
- Activity [2]: Active
- Activity [3]: 10.5%
- Activity [4]: 40.8%
- Activity [5]: Active
- Activity [6]: Active
- Activity [7]: 2.1%
- Activity [8]: 9.2%
- Activity [9]: Active
- Activity [10]: 10.6%
- Activity [11]: 2.8%
- Activity [12]: Active
- Activity [13]: 42.8%
- Activity [14]: 33.8%
- Activity [15]: 87.1%
- IC50 [16]: > 100 µM
- Activity [17]: Active
- Activity [18]: 1.9%
- Activity [19]: 77.6%
- Activity [20]: Active
- Activity [21]: Active
- Activity [22]: Active
- Activity [23]: Active
- Activity [24]: Active
